In ChEMBL document CHEMBL4145576, “Isolation, Synthesis, and Antisepsis Effects of a C-Methylcoumarinochromone Isolated from Abronia nana Cell Culture” (J Nat Prod, 2018):
Activity calls are given as the source filed them. The rule behind the calls is not given here.

Key:
Beta-secretase 1 = Beta-secretase 1 (Homo sapiens, UniProt P56817); test: Inhibition of recombinant human BACE1 using RhEVNLDAEFK-Quencher as substrate after 60 mins by fluorescence assay
Mus musculus [1] = test: Antisepsis activity in C57BL/6 mouse CLP surgery model assessed as reduction in bacterial burden in peritoneal lavage fluid at 28 to 56 ug/kg, iv measured after 24 hrs; assay type: functional, organism-based
In short: (§1)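 Male C57BL/6 mice (27 g) underwent CLP: cecum ligated 5 mm from tip and punctured once with a 22-gauge needle. Peritoneal lavage fluid and blood collected 24 h after CLP and centrifuged. Diluted samples plated on 5% sheep blood agar at 37 °C for 24 h, then CFUs counted; n = 10.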

Mus musculus [2] = test: Antisepsis activity in C57BL/6 mouse assessed as inhibition of CLP-induced mortality at 56 ug/kg, iv administered twice daily at 12 and 50 hrs post CLP measured every 6 hrs post CLP for 150 hrs (reference value: 40%); assay type: functional; conditions: C57BL/6, iv
Mus musculus [3] = test: Antisepsis activity in C57BL/6 mouse assessed as inhibition of CLP-induced IL-10 level in blood at 28 to 56 ug/kg, iv at 12 and 50 hrs post CLP surgery by ELISA; assay type: functional, organism-based
In short: (§2)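 Male C57BL/6 mice underwent CLP and received compound iv (28 or 56 μg/kg) at 12 and 50 h after CLP. Animals bled out. AST, ALT, BUN, creatinine and LDH measured in plasma/serum with biochemical kits. IL-1β, IL-6, IL-10, MCP-1 and TNF-α measured by ELISA. Means ± SD of five independent experiments.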

[4] = molecular target: T1, High mobility group protein B1 (Homo sapiens) (UniProt P09429); test: Inhibition of HMGB1-induced TLR2 expression level in HUVEC at 0.1 to 1 uM after 6 hrs by ELISA; assay type: cell-based
T1 sequence (whole entry): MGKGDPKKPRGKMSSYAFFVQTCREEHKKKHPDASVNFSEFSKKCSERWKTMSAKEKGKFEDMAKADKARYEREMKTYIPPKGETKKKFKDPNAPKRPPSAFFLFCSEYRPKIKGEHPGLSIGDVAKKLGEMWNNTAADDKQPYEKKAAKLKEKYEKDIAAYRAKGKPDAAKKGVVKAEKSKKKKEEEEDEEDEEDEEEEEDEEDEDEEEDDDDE
In short: (§3)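 Confluent HUVECs activated with HMGB1 (1 μg/mL, 16 h), then incubated with compound for 6 h. Surface TLR2, TLR4 and RAGE determined by cell-based ELISA with specific antibodies.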

Mus musculus [5] = test: Antisepsis activity in C57BL/6 mouse assessed as inhibition of CLP-induced ALT level in plasma at 28 to 56 ug/kg, iv at 12 and 50 hrs post CLP surgery; assay type: functional, organism-based; in short: as §2
[6] = molecular target: T1, High mobility group protein B1 (Homo sapiens); test: Inhibition of HMGB1-mediated disruption of barrier integrity in HUVEC by measuring flux of albumin-bound evans blue after 6 hrs by spectrophotometric method; assay type: cell-based
In short: (§4)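 HUVECs (5 × 10^4 cells/well) grown 3 days on 3 μm Transwells to confluence. Monolayers exposed to LPS (100 ng/mL, 4 h) or HMGB1 (1 μg/mL, 16 h), or left unstimulated, then treated with compound for 6 h. Flux of albumin-bound Evans blue measured spectrophotometrically.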

Mus musculus [7] = test: Antisepsis activity in C57BL/6 mouse assessed as inhibition of CLP-induced death at 56 ug/kg, iv measured 12 hrs post CLP; assay type: functional, organism-based
[8] = molecular target: T1, High mobility group protein B1 (Homo sapiens); test: Inhibition of HMGB1-mediated ICAM-1 expression level in HUVEC at 0.1 to 1 uM after 6 hrs by ELISA; assay type: cell-based
In short: (§5)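 Confluent HUVECs treated with HMGB1 (1 μg/mL, 16 h), then compound (0–1 μM) for 6 h. Cells fixed in 1% paraformaldehyde and probed with anti-VCAM-1, ICAM-1 or E-selectin (1:50, 1 h, 37 °C). Peroxidase anti-mouse IgG (1:2000) added, developed with o-phenylenediamine, read at 490 nm.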

Mus musculus [9] = test: Antisepsis activity in C57BL/6 mouse assessed as inhibition of CLP-induced TNFalpha level in blood at 28 to 56 ug/kg, iv at 12 and 50 hrs post CLP surgery by ELISA; assay type: functional, organism-based; in short: as §2
Lipopolysaccharide (LPS) = test: Inhibition of bacterial LPS-mediated disruption of barrier integrity in HUVEC by measuring flux of albumin-bound evans blue after 6 hrs by spectrophotometric method; assay type: cell-based; conditions: Bacteria; in short: as §4
[10] = molecular target: T1, High mobility group protein B1 (Homo sapiens); test: Inhibition of HMGB1-induced RAGE expression level in HUVEC at 0.1 to 1 uM after 6 hrs by ELISA; assay type: cell-based; in short: as §3
[11] = molecular target: T1, High mobility group protein B1 (Homo sapiens); test: Inhibition of HMGB1-mediated E-selectin expression level in HUVEC at 0.1 to 1 uM after 6 hrs by ELISA; assay type: cell-based; in short: as §5
HUVEC [12] = test: Cytotoxicity against HUVEC assessed as reduction in cell viability up to 5 uM after 48 hrs by MTT assay; assay type: cell-based; conditions: human
In short: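 HUVECs (passage 3–5; 5 × 10^3 cells/well) seeded for 24 h, then exposed to compound for 48 h. MTT (1 mg/mL) added for 4 h. Formazan dissolved in DMSO and read at 540 nm.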

Mus musculus [13] = test: Antisepsis activity in C57BL/6 mouse CLP surgery model assessed as reduction in bacterial burden in blood at 28 to 56 ug/kg, iv measured after 24 hrs; assay type: functional, organism-based; in short: as §1
HUVEC [14] = test: Effect on HMGB1 release in HUVEC at > 0.2 uM after 6 hrs by ELISA; assay type: ADME, cell-based; conditions: human
[15] = molecular target: T1, High mobility group protein B1 (Homo sapiens); test: Inhibition of HMGB1-mediated VCAM-1 expression level in HUVEC at 0.1 to 1 uM after 6 hrs by ELISA; assay type: cell-based; in short: as §5
Mus musculus [16] = test: Antisepsis activity in C57BL/6 mouse assessed as inhibition of CLP-induced blood urea nitrogen level in plasma at 28 to 56 ug/kg, iv at 12 and 50 hrs post CLP surgery; assay type: functional, organism-based; in short: as §2
Mus musculus [17] = test: Antisepsis activity in C57BL/6 mouse assessed as inhibition of CLP-induced HMGB1 release in serum at 28 to 56 ug/kg, iv administered 12 hrs post CLP challenge by ELISA; assay type: functional, organism-based
In short: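 Male C57BL/6 mice underwent CLP and received compound iv (28 or 56 μg/kg) 12 h later; n = 5. Mice killed 24 h after CLP. Serum HMGB1 measured by ELISA.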

[18] = molecular target: T1, High mobility group protein B1 (Homo sapiens); test: Inhibition of LPS-induced HMGB1 release in HUVEC at > 0.2 uM pretreated with bacterial LPS for 16 hrs followed by compound treatment measured after 6 hrs by ELISA; assay type: cell-based
Mus musculus [19] = test: Antisepsis activity in C57BL/6 mouse assessed as inhibition of CLP-induced AST level in plasma at 28 to 56 ug/kg, iv at 12 and 50 hrs post CLP surgery; assay type: functional, organism-based; in short: as §2
[20] = molecular target: T1, High mobility group protein B1 (Homo sapiens); test: Inhibition of HMGB1-mediated p38 MAPK phosphorylation in HUVEC at 0.1 to 1 uM after 6 hrs by ELISA; assay type: cell-based
In short: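 HUVECs activated with HMGB1 (1 μg/mL, 16 h), then treated with compound for 6 h. Phospho-p38 MAPK measured by ELISA kit.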

Mus musculus [21] = test: Antisepsis activity in C57BL/6 mouse assessed as inhibition of CLP-induced IL-1beta level in blood at 28 to 56 ug/kg, iv at 12 and 50 hrs post CLP surgery by ELISA; assay type: functional, organism-based; in short: as §2
Mus musculus [22] = test: Antisepsis activity in C57BL/6 mouse assessed as inhibition of CLP-induced lactate dehydrogenase level in plasma at 28 to 56 ug/kg, iv at 12 and 50 hrs post CLP surgery; assay type: functional, organism-based; in short: as §2
Mus musculus [23] = test: Antisepsis activity in C57BL/6 mouse assessed as inhibition of CLP-induced MCP1 level in blood at 28 to 56 ug/kg, iv at 12 and 50 hrs post CLP surgery by ELISA; assay type: functional, organism-based; in short: as §2
HUVEC [24] = test: Effect on barrier integrity in HUVEC at 1 uM after 6 hrs by spectrophotometric method; assay type: ADME, cell-based; conditions: human; in short: as §4
Mus musculus [25] = test: Antisepsis activity in C57BL/6 mouse assessed as inhibition of CLP-induced creatinine level in plasma at 28 to 56 ug/kg, iv at 12 and 50 hrs post CLP surgery; assay type: functional, organism-based; in short: as §2
[26] = molecular target: T1, High mobility group protein B1 (Homo sapiens); test: Inhibition of HMGB1-mediated human neutrophil adhesion in HUVEC after 6 hrs by ELISA; assay type: cell-based
In short: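 HUVEC monolayers treated with HMGB1 (1 μg/mL, 16 h), then compound (0–1 μM) for 6 h. Human neutrophils (1.5 × 10^6 cells/mL) labelled with Vybrant DiD dye and added to the washed monolayers. Adhesion measured by fluorescence.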

Mus musculus [27] = test: Antisepsis activity in C57BL/6 mouse assessed as inhibition of HMGB1-induced vascular hyperpermeability by measuring amount of evans blue in the peritoneal washings at 28 to 56 ug/kg, iv pretreated with HMGB1 for 16 hrs followed by compound treatment measured after 6 hrs […]; assay type: functional, organism-based
In short: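 Mice given iv HMGB1 (2 μg/mouse) for 16 h, then compound (28 or 56 μg/kg) for 6 h. 1% Evans blue in saline injected iv; mice killed 30 min later. Peritoneal washings (5 mL saline) centrifuged at 200g for 10 min and read at 650 nm. Dye leak read from a standard curve as μg/mouse; n = 5.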

Mus musculus [28] = test: Antisepsis activity in C57BL/6 mouse CLP surgery model assessed as inhibition of HMGB1-induced leukocyte migration into peritoneal cavity at 28 to 56 ug/kg, iv; assay type: functional, organism-based
In short: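 Mice given HMGB1 (2 μg/mouse) iv for 16 h, then compound (28 or 56 μg/kg) for 6 h. Peritoneal cavity washed with 5 mL saline after 6 h. Fluid diluted in Türk's solution (0.01% crystal violet, 3% acetic acid). Leukocytes counted by light microscopy.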

[29] = molecular target: T1, High mobility group protein B1 (Homo sapiens); test: Inhibition of HMGB1-mediated human neutrophil migration in HUVEC after 6 hrs by crystal violet staining based microscopy; assay type: cell-based
In short: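 HUVECs (6 × 10^4 cells/well) grown 3 days on 8 μm Transwells, then treated with HMGB1 (1 μg/mL, 16 h) and compound for 6 h before cells added to the upper chamber. Migrated cells fixed in 8% glutaraldehyde and stained with 0.25% crystal violet. Nine 200× fields per well counted; run in duplicate; migration index.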

Mus musculus [30] = test: Antisepsis activity in C57BL/6 mouse assessed as inhibition of CLP-induced IL-6 level in blood at 28 to 56 ug/kg, iv at 12 and 50 hrs post CLP surgery by ELISA; assay type: functional, organism-based; in short: as §2
[31] = molecular target: T1, High mobility group protein B1 (Homo sapiens); test: Inhibition of HMGB1-induced TLR4 expression level in HUVEC at 0.1 to 1 uM after 6 hrs by ELISA; assay type: cell-based; in short: as §3

Chain of Beta-secretase 1 (P56817 whole entry): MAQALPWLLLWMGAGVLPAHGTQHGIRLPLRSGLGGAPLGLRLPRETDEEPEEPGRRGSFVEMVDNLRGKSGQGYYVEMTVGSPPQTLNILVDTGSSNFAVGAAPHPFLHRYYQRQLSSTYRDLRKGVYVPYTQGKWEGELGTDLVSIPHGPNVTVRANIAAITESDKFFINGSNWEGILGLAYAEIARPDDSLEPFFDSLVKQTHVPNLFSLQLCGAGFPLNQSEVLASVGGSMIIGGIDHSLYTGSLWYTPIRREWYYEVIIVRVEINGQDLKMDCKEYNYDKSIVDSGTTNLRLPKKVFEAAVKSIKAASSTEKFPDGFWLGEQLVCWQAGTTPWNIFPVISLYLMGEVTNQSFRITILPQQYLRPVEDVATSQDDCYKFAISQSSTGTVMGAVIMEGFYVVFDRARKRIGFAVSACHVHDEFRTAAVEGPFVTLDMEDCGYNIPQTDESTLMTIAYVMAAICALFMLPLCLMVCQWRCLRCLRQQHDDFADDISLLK

Cc1c(O)cc2oc3c(c(=O)c2c1O)-c1ccc(O)cc1OC3O (stereo not drawn) [BOERAVINONE E]
IC50 (Beta-secretase 1): 5.6 µM

Cc1c(O)cc2oc3oc4ccccc4c3c(=O)c2c1O
Activity (Mus musculus [1]): Active | mortality at 0.056 mg/kg (Mus musculus [2]): 60% | inhibition (Mus musculus [3]): Active | inhibition [4]: Active | inhibition (Mus musculus [5]): Active | inhibition [6]: Dose-dependent effect | inhibition (Mus musculus [7]): inactive | inhibition [8]: Active | inhibition (Mus musculus [9]): Active | inhibition (Lipopolysaccharide (LPS)): Dose-dependent effect | inhibition [10]: Active | inhibition [11]: Active | Activity (HUVEC [12]): Non-Toxic | Activity (Mus musculus [13]): Active | Activity (HUVEC [14]): Non-Toxic | inhibition [15]: Active | inhibition (Mus musculus [16]): Active | inhibition (Mus musculus [17]): Active | inhibition [18]: Active | inhibition (Mus musculus [19]): Active | inhibition [20]: Active | inhibition (Mus musculus [21]): Active | inhibition (Mus musculus [22]): Active | inhibition (Mus musculus [23]): Active | Activity (HUVEC [24]): Non-Toxic | inhibition (Mus musculus [25]): Active | inhibition [26]: Dose-dependent effect | inhibition (Mus musculus [27]): Active | inhibition (Mus musculus [28]): Active | inhibition [29]: Dose-dependent effect | inhibition (Mus musculus [30]): Active | inhibition [31]: Active
